Active and inactive are the calls of the source. The calls are words filed in the database; no cut-off is given here.
Key:
[1] = tested on: Canis familiaris; assay: Gastric antisecretory activity in food stimulated pavlov dogs by intrapouch administration; format: functional; conditions: Canis lupus familiaris
In short: (§1)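 Adult female beagles (6–11 kg) with innervated Pavlov gastric pouches, food-deprived 14 h with water. After 30 min basal collection, prostaglandin in buffer-ethanol vehicle given into pouch via Thomas cannula; 30 min later pouch emptied and secretion stimulated by feeding canned dog food. Juice collected at 30-min intervals over 4 h; total acid output = volume × acidity. Percent reduction from control over 4 h.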

[2] = tested on: Rattus norvegicus; assay: Compound was evaluated for diarrheagenic side effects in adult male rats by intragastric administration; format: functional; conditions: po
In short: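 Adult Charles River male rats, 210–230 g, individually housed, fasted 24 h with water ad libitum. Logarithmically graded prostaglandin doses given orally (N = 6–12). Diarrhea scored all-or-none for 8 h after dosing.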

[3] = Selectivity ratio was evaluated by the quotient of diarrheal ED50 value divided by antisecretory ED50 x 10 E-3; format: functional
In short: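 Quotient of diarrheal ED50 (male rats, oral graded doses, all-or-none diarrhea over 8 h) over antisecretory ED50 (Pavlov pouch beagles, intrapouch dosing, percent reduction of food-stimulated 4-h total acid output). Antisecretory ED50 from linear regression of dose-response, 3–6 doses and 2–4 dogs per dose.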

[4] = tested on: Canis familiaris; assay: Gastric antisecretory activity in food stimulated pavlov dogs by intrapouch administration; Inactive at 3.0 ug/Kg; format: functional, organism-based; conditions: Canis lupus familiaris; in short: as §1

| Structure (SMILES) | ED50 [1] [µg/kg] | ED50 [2] [µg/kg] | Ratio [3] | ED50 [4] |
| --- | --- | --- | --- | --- |
| C=C/C=C/[C@](C)(O)C/C=C/[C@H]1[C@H](O)CC(=O)[C@@H]1CC/C=C\CCC(=O)OC | 0.007 | 243 | 35 |  |
| COC(=O)CC/C=C\CC[C@H]1C(=O)C[C@@H](O)[C@@H]1/C=C/C[C@@](C)(O)/C=C/C=C(C)C | 0.06 | > 3160 | > 53 |  |
| C=C(C)/C=C/[C@](C)(O)C/C=C/[C@H]1[C@H](O)CC(=O)[C@@H]1CC/C=C\CCC(=O)OC | 0.002 | 420 | 210 |  |
| COC(=O)CC/C=C\CC[C@H]1C(=O)C[C@@H](O)[C@@H]1/C=C/C[C@@](C)(O)/C=C/C(C)=C(C)C | 0.06 | > 3160 | > 53 |  |
| COC(=O)CC/C=C\CC[C@H]1C(=O)C[C@@H](O)[C@@H]1/C=C/C[C@@](C)(O)/C=C/C1=CCCC1 | 0.02 | > 3160 | > 158 |  |
| C/C=C/C=C/[C@](C)(O)C/C=C/[C@H]1[C@H](O)CC(=O)[C@@H]1CC/C=C\CCC(=O)OC | 0.03 | 250 | 8 |  |
| C/C=C(C)/C=C/[C@](C)(O)C/C=C/[C@H]1[C@H](O)CC(=O)[C@@H]1CC/C=C\CCC(=O)OC | 0.003 | 185 | 62 |  |
| C=C/C(C)=C/[C@](C)(O)C/C=C/[C@H]1[C@H](O)CC(=O)[C@@H]1CC/C=C\CCC(=O)OC | 0.71 | 1030 | 1.4 |  |
| CCCCC(C)(O)C/C=C/[C@H]1[C@H](O)CC(=O)[C@@H]1CC/C=C\CCC(=O)OC (stereo not given in full) [ENISOPROST] | 0.023 | 49 | 2 |  |
| C/C=C\C=C\[C@](C)(O)C/C=C/[C@H]1[C@H](O)CC(=O)[C@@H]1CC/C=C\CCC(=O)OC | 0.009 | 306 | 34 |  |
| C/C=C(C)\C=C\[C@](C)(O)C/C=C/[C@H]1[C@H](O)CC(=O)[C@@H]1CC/C=C\CCC(=O)OC | 0.016 | 1230 | 76 |  |
| C=C/C=C(\C)[C@](C)(O)C/C=C/[C@H]1[C@H](O)CC(=O)[C@@H]1CC/C=C\CCC(=O)OC |  | > 3160 |  | inactive |

Reference: ChEMBL document CHEMBL1125375, “Synthesis and structure-activity relationships of acyclic omega chain conjugated diene analogues of enisoprost” (1992)
